# CAL PDZ FP-1 = blocks peptide binding to human CAL PDZ domain. Q9HD26. purified CAL PDZ, TMR-peptide fluorescence polarization, 1 h. inhibition, % at 20 µM. actives 0.02% (n = 330,000). AID 504414;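 active = highest replicate inhibition of at least 40%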;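 also: plate controls were DMSO neutral control wells for no effect and unlabeled competitor peptide control wells for full effect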
#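 Material: tagged CAL PDZ protein CerCALP, purified; buffer or medium: sodium phosphate/NaCl buffer pH 7.4 with TCEP, IgG, Thesit; also added: fluorescent TMR peptide probe; schedule: 1 h incubation at room temperature before polarization reading; technique: fluorescence polarization from S- and P-plane intensities, G-factor corrected; control set: unlabelled peptide and DMSO controls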
# Rtt109 Vps75 = inhibitors of Candida albicans Rtt109/Vps75 histone acetyltransferase. Q5AAJ8. purified Rtt109/Vps75, ThioGlo CoA-SH fluorescence, 4 h. inhibition, % at 34.9 µM. actives 0.16% (n = 330,000). AID 540336;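 active = inhibition of at least 50% in every replicate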
# Target sequence (Q5AAJ8 whole entry, looked up): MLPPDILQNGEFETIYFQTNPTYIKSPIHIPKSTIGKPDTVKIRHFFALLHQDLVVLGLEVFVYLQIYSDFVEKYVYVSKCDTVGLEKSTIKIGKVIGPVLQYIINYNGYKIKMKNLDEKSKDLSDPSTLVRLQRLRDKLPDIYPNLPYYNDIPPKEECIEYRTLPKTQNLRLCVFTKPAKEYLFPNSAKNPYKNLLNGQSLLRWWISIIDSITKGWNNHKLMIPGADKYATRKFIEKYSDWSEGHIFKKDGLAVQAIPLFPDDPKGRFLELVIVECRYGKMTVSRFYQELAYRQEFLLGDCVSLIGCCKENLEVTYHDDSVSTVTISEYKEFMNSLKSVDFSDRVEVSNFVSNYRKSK
# CAL PDZ FP-2 = blocks peptide binding to the human CAL PDZ domain; Q9HD26; purified CAL PDZ, TMR-peptide fluorescence polarization, 1 h; inhibition, % at 24.9 µM; actives 0.92% (n = 300,000); AID 602252;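 active = mean inhibition of at least 30% with at least half of replicates also reaching 30%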;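 also: 0% = DMSO neutral control and 100% = excess unlabeled competitor peptide PRC23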
# DYRK1A inh = inhibitors of rat Dyrk1A kinase. ADP-Glo luminescence, NFATc1 peptide. actives 0.43% (n = 310,000). AID 504441. Q63470. inhibition, % at 12.5 µM; in the data active = inhibition above about 50%;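 also: plate controls were vehicle with enzyme for no effect and no enzyme for full effect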
# CDK5 p35 inh = CDK5/p35 (human) kinase inhibition; Q00535+Q15078; Recombinant CDK5/p35, ADP-Glo luminescence, 60 min; inhibition, % at 10 µM; actives 0.01% (n = 330,000);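 active = highest replicate inhibition of at least 50% and at least 75% of replicates reaching 50%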;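 also: plate controls were DMSO neutral control for no effect and GW8510 at 10 µM for full effect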
# dFosB act-1 = enhances mouse delta FosB homodimer DNA binding | P13346 | purified delta FosB, TAMRA-CDK5 oligo fluorescence polarization; percent of positive-control signal above neutral wells | activation, % at 25 µM | actives 0.99% (n = 340,000);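 active = mean activation above about 17%, with every replicate also reaching it, limit read from the data, passing the limit was not always enough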
# Target sequence (P13346 whole entry, looked up): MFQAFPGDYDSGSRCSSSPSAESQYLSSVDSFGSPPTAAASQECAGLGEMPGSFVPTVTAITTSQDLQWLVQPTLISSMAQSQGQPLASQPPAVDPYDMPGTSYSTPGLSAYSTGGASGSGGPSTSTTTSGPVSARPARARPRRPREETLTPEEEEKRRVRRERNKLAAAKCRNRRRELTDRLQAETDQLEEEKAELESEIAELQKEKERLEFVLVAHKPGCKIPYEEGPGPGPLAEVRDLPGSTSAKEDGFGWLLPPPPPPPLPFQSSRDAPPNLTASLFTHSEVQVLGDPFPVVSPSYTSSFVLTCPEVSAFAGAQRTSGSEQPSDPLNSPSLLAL
# dFosB act-2 = delta FosB (mouse) homodimer activation; shares compounds with dFosB act-1; purified delta FosB, TAMRA-CDK5 oligo fluorescence polarization; normalised: neutral wells 0, positive control 100; activation, % at 24.9 µM; 2,400 tested, under 10 active; AID 588690;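 active = highest replicate activation at or above 34% and every replicate reaching that threshold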;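 also: higher polarization means more probe DNA bound by delta FosB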
# Starred values were filed as active, the others as inactive; ? = inconclusive; / = no result shown. Compounds with a hit are over-represented: about 2.2% of the library has one in this group of screens.
SMILES,CAL PDZ FP-1,Rtt109 Vps75,CAL PDZ FP-2,DYRK1A inh,CDK5 p35 inh,dFosB act-1,dFosB act-2
Cc1cccnc1CNC(=O)C1CCC(=O)N(CCc2cccc(F)c2)C1 (stereo not given),0.2,-12.0,/,1.8,1.5,2.9,/
COc1ccc(Br)cc1CNC(=O)C1CCN(c2nnc(N3CCCC3=O)s2)CC1,-0.9,5.3,4.0,-4.1,0.7,43.3*,1.6
COc1ccc2[nH]cc(CCNS(=O)(=O)c3ccc(NC(C)=O)cc3)c2c1,-0.5,13.9,2.3,6.3,-0.6,1.4,/
CN(C)CCN(C(=O)c1ccc(S(=O)(=O)N2CCc3ccccc32)cc1)c1nc2ccc(F)cc2s1,-3.6,32.3,1.6,-2.7,-2.1,61.8*,0.5
COc1ccc(N2C(=O)N3[C@@H]4c5ccccc5OC[C@@H]4[C@@H](c4ccccc4)[C@@]3(C)C2=O)cc1,0.0,-1.3,-3.2,5.0,0.7,-1.8,/
CCn1c2ccccc2c2cc(NC(=O)C(C)OC(=O)c3ccc(NC(=O)CC#N)cc3)ccc21 (stereo not given),0.2,-4.7,3.9,/,-1.8,17.6*,6.7
Cc1ccc(C(=O)Nc2cccc(C(F)(F)F)c2)cc1NC(=O)c1ccno1,-1.1,-15.1,-4.7,-1.9,-0.2,-6.2,/
CCOC(=O)N1CCN(S(=O)(=O)c2ccc(C(=O)N(CCCN(C)C)c3nc4ccc(CC)cc4s3)cc2)CC1,-1.3,24.6,-4.5,1.0,-2.2,32.2*,1.5
CCN(CC)S(=O)(=O)c1cc(C(=O)NCCN2CCOCC2)ccc1Cl,-0.6,4.4,/,4.6,-6.3,-1.2,/
OC(CNCC1CCCO1)COc1ccc(OCC(O)CNCC2CCCO2)cc1 (stereo not given),0.1,-5.3,0.0,-6.5,0.7,-6.0,/
Cc1ccc(C(=O)Nc2cccc(C(F)(F)F)c2)cc1NC(=O)c1nccn1C,0.0,3.9,-1.9,5.0,4.2,26.6*,-0.7
O=C(Cn1nc(C(=O)O)c2ccccc2c1=O)Nc1nc(-c2ccccc2)cs1,/,-7.5,-8.3,10.9,-1.0,69.1*,-1.5
O=C(CSc1nc(C2CC2)nc2ccccc12)Nc1ccccc1Cl,0.1,-3.7,3.5,1.7,0.2,30.8*,1.7
CS(=O)(=O)N(CC(=O)Nc1ccc(S(=O)(=O)N2CCOCC2)cc1)c1ccccc1Br,-0.7,13.1,7.2,-1.6,0.5,-2.7,/
O=C(Nc1ccccc1Cl)N(Cc1nc2ccccc2c(=O)[nH]1)Cc1cccs1,-0.8,-9.6,0.6,-5.2,2.8,33.1*,0.9
CC(=O)Nc1ccc(NC(=O)CSc2nc3c([nH]c4ccccc43)c(=O)n2-c2ccccc2F)cc1,9.0,7.9,-13.2,6.2,-1.1,22.4*,0.5
COc1cc(C(=O)OCC(=O)NCc2ccccc2)cc(NC(=O)c2ccco2)c1OC,-0.8,-2.9,-0.2,7.1,0.9,26.5*,2.1
OC(CSc1ccc(F)cc1)CN1CCN(c2ccccc2)CC1 (stereo not given),-0.2,-5.1,2.4,1.1,-0.4,-3.0,/
O=C(N/N=C/c1cccnc1)c1cccc(S(=O)(=O)Nc2cccc(Cl)c2)c1,1.7,-1.6,-0.3,/,1.7,30.7*,1.2
O=C(Nc1ccc2c(c1)CCC2)c1cc(S(=O)(=O)N2CCN(c3ccccc3)CC2)ccc1Cl,-0.7,0.8,-5.8,-3.6,-0.2,24.2*,2.7
C[C@H]1CN([C@@H](C)CO)C(=O)c2cc(NC(=O)Nc3cccc4ccccc34)ccc2O[C@@H]1CN(C)Cc1ccc(-c2ccccc2)cc1,0.7,-27.1,-0.2,/,0.4,37.9*,1.1
CCOC(=O)c1c(C)n(C)c2ccc(OCC(O)CNC(CC)CO)cc12 (stereo not given),-0.3,?,-1.6,5.6,1.7,1.8,/
Cc1ccc2c(N)c(C)ccc2c1,0.6,-1.1,-4.2,10.1,0.0,-1.0,/
Cc1ccc(CCNC(=O)c2cc(-c3ccncc3)nc3ccc(S(=O)(=O)N4CCOCC4)cc23)cc1,-2.1,29.0,-2.0,1.3,1.3,29.6*,2.3
NC(c1ccccc1)c1cccnc1 (stereo not given),-0.3,-5.1,0.5,16.1,1.1,2.1,/
SMILES,CAL PDZ FP-1,Rtt109 Vps75,CAL PDZ FP-2,DYRK1A inh,CDK5 p35 inh,dFosB act-1,dFosB act-2
CC(=O)c1ccc(-c2ccc(C(=O)N3CCC(C(N)=O)CC3)o2)cc1,-2.4,-2.2,3.3,/,-1.2,-10.5,/
Cc1cccc(C(=O)N2CCN=C2SCc2ccc([N+](=O)[O-])cc2)c1,-0.2,9.5,12.6,/,0.7,-2.0,/
C/C(=N\NC(=O)c1nnn(-c2nonc2N)c1CSc1ccc(C)cc1)c1ccco1,-2.7,-0.9,-0.2,-2.5,1.7,18.4*,4.4
O=C(COc1ccc2ccc(=O)oc2c1)NCCc1c[nH]c2ccc(F)cc12,-1.5,-7.8,-1.0,-3.3,2.0,4.4,/
O=S1(=O)N=C2CCCCCN2C(c2ccc(Br)cc2)N1 (stereo not given),-0.3,4.1,/,7.8,2.0,0.7,/
Cc1cc(C)c(NC(=O)Cn2nc(-c3ccccc3)nc2-c2ccccc2)c(C)c1,-2.6,7.8,0.1,-1.7,-0.1,2.2,/
CN1C(=O)/C(=C/c2ccccc2OCc2cccc(F)c2)N(C)C1=S,-2.5,2.8,-2.3,-3.9,1.2,-8.0,/
COc1ccc(-c2cc(=O)oc3cc(OCC(=O)Nc4ccc(CCO)cc4)ccc23)cc1,0.7,-10.1,8.6,-6.4,-0.5,21.9*,1.2
CC(=O)c1ccc(N2CCN(C(=O)/C=C/c3ccc4ccccc4n3)CC2)cc1,-3.0,-16.3,/,0.0,0.3,40.3*,3.1
CC(=O)c1c(C)[nH]c(C(=O)NCCc2c[nH]c3ccccc23)c1C,-1.4,11.8,1.5,-0.8,-0.1,1.8,/
CNC(=O)COC(=O)c1cc(NC(=O)c2ccco2)c(OC)c(OC)c1,-0.9,1.5,-5.6,-6.6,0.2,6.5,/
O=C(COc1ccc(/C=N/NC(=O)c2ccccc2O)cc1)Nc1ccc([N+](=O)[O-])cc1,-1.8,-2.9,-1.0,1.6,-0.3,24.4*,-3.3
COc1ccccc1CN1CC(C(=O)NC2CCOCC2)CCC1=O (stereo not given),-1.4,-8.0,0.7,1.6,-0.8,3.4,/
Cc1ccc(-c2csc(/C=C3\SC(C)C(=O)N3CC(=O)Nc3ccccc3F)n2)cc1 (stereo not given),-1.8,-15.3,-0.4,0.0,-5.8,18.0*,-0.3
O=C(O)c1cc(NC(=O)c2cccc(N3C(=O)c4ccccc4C3=O)c2)cc(C(=O)O)c1,0.0,-2.0,0.8,-3.0,0.2,0.9,/
C[C@@H]1CN([C@@H](C)CO)C(=O)c2cccc(NC(=O)Nc3ccc(F)cc3)c2O[C@@H]1CN(C)Cc1ccc(Oc2ccccc2)cc1,-0.7,3.7,-1.6,11.3,-0.3,43.4*,0.0
CCN(CC)CCN(C(=O)c1cc2c(ccc3ccccc32)oc1=O)c1nc2cc3c(cc2s1)OCCO3,-0.3,-1.0,/,/,-3.3,71.1*,-0.5
